Assay results reported in ChEMBL document CHEMBL1142148, “Antibiotic susceptibility profile of bifidobacteria as affected by oxgall, acid, and hydrogen peroxide stress” (2007).

Experiments:
Bifidobacterium longum [1] = assay: Antimicrobial activity against 90 mins oxgall-stressed Bifidobacterium longum ATCC 15707 after 18 hrs; type: functional
In short: (§1)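 Cells pelleted from mid-log MRS culture and resuspended in MRS (initial pH 6.5) with 0.3% (wt/vol) oxgall for 90 min anaerobically at 37°C. They were then regrown in MRS pH 6.5 for 24 h (footnote: 18 h) anaerobically and tested for MIC by the same broth microdilution assay. Median of four repetitions.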

Bifidobacterium breve [2] = assay: Antimicrobial activity against Bifidobacterium breve ATCC 15700; type: functional
In short: (§2)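 Broth microdilution in MRS plus 0.05% L-cysteine-HCl. Mid-log culture adjusted to OD650 0.1, giving about 2.5 × 10^4 to 5.0 × 10^4 CFU/well, then added to twofold serial dilutions of agent. Plates incubated anaerobically at 37°C for 18 h and read at OD650. MIC is the lowest concentration matching the uninoculated blank OD, taken as the median of four repeats.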

Bifidobacterium bifidum [3] = assay: Antimicrobial activity against 60 min 1 M HCl-stressed Bifidobacterium bifidum R0071 after 18 hrs; type: functional
In short: (§3)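 Mid-log MRS culture pelleted and resuspended in MRS broth brought to pH 2.0 with 1 M HCl, held anaerobically at 37°C for 60 min, then subcultured in MRS (pH 6.5) for 24 h anaerobically before MIC testing by broth microdilution (as for unstressed cells). Table footnote gives 18 h anaerobic regrowth after the stress. MIC is the median of four repetitions.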

Bifidobacterium breve [4] = assay: Antimicrobial activity against 60 min 1 M HCl-stressed Bifidobacterium breve ATCC 15700 after 18 hrs; type: functional; in short: as §3
Bifidobacterium longum [5] = assay: Antimicrobial activity against 90 mins oxgall-stressed Bifidobacterium longum P/N 601377 after 18 hrs; type: functional; in short: as §1
Bifidobacterium bifidum [6] = assay: Antimicrobial activity against 90 mins hydrogen peroxide-stressed Bifidobacterium bifidum R0071 after 18 hrs; type: functional
In short: (§4)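 Stress applied for 90 min at 37°C under anaerobic conditions, using MRS (initial pH 6.5) containing H2O2 at each strain's own inhibitory concentration. The H2O2 level was set beforehand by microplate tolerance testing. Challenged cells were regrown in MRS for 24 h (footnote: 18 h) before MIC testing by broth microdilution. Median of four repetitions.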

[7] = test system: Bifidobacterium thermophilum; assay: Antimicrobial activity against Bifidobacterium thermophilum ATCC 25866; type: functional; in short: as §2
Bifidobacterium bifidum [8] = assay: Antimicrobial activity against 90 mins oxgall-stressed Bifidobacterium bifidum R0071 after 18 hrs; type: functional; in short: as §1
Bifidobacterium breve [9] = assay: Antimicrobial activity against 90 mins hydrogen peroxide-stressed Bifidobacterium breve ATCC 15700 after 18 hrs; type: functional; in short: as §4
Bifidobacterium bifidum [10] = assay: Antimicrobial activity against 60 min 1 M HCl-stressed Bifidobacterium bifidum BB12 after 18 hrs; type: functional; in short: as §3
[11] = test system: Bifidobacterium thermophilum; assay: Antimicrobial activity against 90 mins oxgall-stressed Bifidobacterium thermophilum ATCC 25866 after 18 hrs; type: functional; in short: as §1
Bifidobacterium longum [12] = assay: Antimicrobial activity against 90 mins hydrogen peroxide-stressed Bifidobacterium longum P/N 601377 after 18 hrs; type: functional; in short: as §4
Bifidobacterium breve [13] = assay: Antimicrobial activity against Bifidobacterium breve R0070; type: functional; in short: as §2
[14] = test system: Bifidobacterium thermophilum; assay: Antimicrobial activity against 60 min 1 M HCl-stressed Bifidobacterium thermophilum ATCC 25866 after 18 hrs; type: functional; in short: as §3
Bifidobacterium bifidum [15] = assay: Antimicrobial activity against 90 mins hydrogen peroxide-stressed Bifidobacterium bifidum BB12 after 18 hrs; type: functional; in short: as §4
[16] = test system: Bifidobacterium thermophilum; assay: Antimicrobial activity against 90 mins hydrogen peroxide-stressed Bifidobacterium thermophilum ATCC 25866 after 18 hrs; type: functional; in short: as §4
[17] = Antimicrobial activity against 90 mins oxgall-stressed Bifidobacterium infantis ATCC 15697 after 18 hrs; type: functional, Bifidobacterium longum subsp. infantis; settings: Bifidobacterium longum; in short: as §1
Bifidobacterium animalis [18] = assay: Antimicrobial activity against 90 mins hydrogen peroxide-stressed Bifidobacterium animalis ATCC 27536 after 18 hrs; type: functional; in short: as §4
Bifidobacterium bifidum [19] = assay: Antimicrobial activity against Bifidobacterium bifidum R0071; type: functional; in short: as §2
Bifidobacterium bifidum [20] = assay: Antimicrobial activity against 90 mins oxgall-stressed Bifidobacterium bifidum ATCC 15696 after 18 hrs; type: functional; in short: as §1
Bifidobacterium longum [21] = assay: Antimicrobial activity against 90 mins oxgall-stressed Bifidobacterium longum R0175 after 18 hrs; type: functional; in short: as §1
[22] = Antimicrobial activity against 60 min 1 M HCl-stressed Bifidobacterium infantis ATCC 15697 after 18 hrs; type: functional, Bifidobacterium longum subsp. infantis; settings: Bifidobacterium longum; in short: as §3
Bifidobacterium breve [23] = assay: Antimicrobial activity against 90 mins hydrogen peroxide-stressed Bifidobacterium breve R0070 after 18 hrs; type: functional; in short: as §4
Bifidobacterium animalis [24] = assay: Antimicrobial activity against 90 mins oxgall-stressed Bifidobacterium animalis ATCC 27536 after 18 hrs; type: functional; in short: as §1
Bifidobacterium longum [25] = assay: Antimicrobial activity against 60 min 1 M HCl-stressed Bifidobacterium longum ATCC 15707 after 18 hrs; type: functional; in short: as §3
[26] = test system: Bifidobacterium pseudolongum; assay: Antimicrobial activity against 90 mins oxgall-stressed Bifidobacterium pseudolongum ATCC 25562 after 18 hrs; type: functional; in short: as §1
[27] = test system: Bifidobacterium pseudolongum; assay: Antimicrobial activity against 60 min 1 M HCl-stressed Bifidobacterium pseudolongum ATCC 25562 after 18 hrs; type: functional; in short: as §3
Bifidobacterium breve [28] = assay: Antimicrobial activity against 90 mins oxgall-stressed Bifidobacterium breve ATCC 15700 after 18 hrs; type: functional; in short: as §1
Bifidobacterium longum [29] = assay: Antimicrobial activity against Bifidobacterium longum ATCC 15708; type: functional; in short: as §2
Bifidobacterium longum [30] = assay: Antimicrobial activity against 90 mins oxgall-stressed Bifidobacterium longum ATCC 15708 after 18 hrs; type: functional; in short: as §1
Bifidobacterium longum [31] = assay: Antimicrobial activity against Bifidobacterium longum ATCC 15707; type: functional; in short: as §2
Bifidobacterium animalis [32] = assay: Antimicrobial activity against Bifidobacterium animalis ATCC 27536; type: functional; in short: as §2
Bifidobacterium longum [33] = assay: Antimicrobial activity against 90 mins hydrogen peroxide-stressed Bifidobacterium longum R0175 after 18 hrs; type: functional; in short: as §4
Bifidobacterium bifidum [34] = assay: Antimicrobial activity against 90 mins oxgall-stressed Bifidobacterium bifidum BB12 after 18 hrs; type: functional; in short: as §1
[35] = test system: Bifidobacterium pseudolongum; assay: Antimicrobial activity against Bifidobacterium pseudolongum ATCC 25562; type: functional; in short: as §2
Bifidobacterium bifidum [36] = assay: Antimicrobial activity against Bifidobacterium bifidum ATCC 15696; type: functional; in short: as §2
Bifidobacterium bifidum [37] = assay: Antimicrobial activity against Bifidobacterium bifidum BB12; type: functional; in short: as §2
Bifidobacterium longum [38] = assay: Antimicrobial activity against 60 min 1 M HCl-stressed Bifidobacterium longum P/N 601377 after 18 hrs; type: functional; in short: as §3
Bifidobacterium longum [39] = assay: Antimicrobial activity against 90 mins hydrogen peroxide-stressed Bifidobacterium longum ATCC 15708 after 18 hrs; type: functional; in short: as §4
Bifidobacterium breve [40] = assay: Antimicrobial activity against 60 min 1 M HCl-stressed Bifidobacterium breve R0070 after 18 hrs; type: functional; in short: as §3
Bifidobacterium longum [41] = assay: Antimicrobial activity against Bifidobacterium longum P/N 601377; type: functional; in short: as §2
[42] = Antimicrobial activity against Bifidobacterium infantis ATCC 15697; type: functional, Bifidobacterium longum subsp. infantis; settings: Bifidobacterium longum; in short: as §2
Bifidobacterium longum [43] = assay: Antimicrobial activity against 90 mins hydrogen peroxide-stressed Bifidobacterium longum ATCC 15707 after 18 hrs; type: functional; in short: as §4
Bifidobacterium breve [44] = assay: Antimicrobial activity against 90 mins oxgall-stressed Bifidobacterium breve R0070 after 18 hrs; type: functional; in short: as §1
Bifidobacterium animalis [45] = assay: Antimicrobial activity against 60 min 1 M HCl-stressed Bifidobacterium animalis ATCC 27536 after 18 hrs; type: functional; in short: as §3
Bifidobacterium longum [46] = assay: Antimicrobial activity against 60 min 1 M HCl-stressed Bifidobacterium longum R0175 after 18 hrs; type: functional; in short: as §3
Bifidobacterium longum [47] = assay: Antimicrobial activity against Bifidobacterium longum R0175; type: functional; in short: as §2

Measured: MIC

NC[C@@H]1O[C@H](O[C@H]2[C@@H](O)[C@H](O[C@@H]3[C@@H](O)[C@H](N)C[C@H](N)[C@H]3O[C@H]3O[C@H](CO)[C@@H](O)[C@H](O)[C@H]3N)O[C@@H]2CO)[C@H](N)[C@@H](O)[C@@H]1O [PAROMOMYCIN]
250 µg/mL: Bifidobacterium breve [2] | Bifidobacterium bifidum [3] | [7] | [11] | Bifidobacterium breve [13] | Bifidobacterium bifidum [19] | [22] | Bifidobacterium breve [23] | [27] | Bifidobacterium breve [28] | Bifidobacterium longum [29] | Bifidobacterium longum [31] | Bifidobacterium animalis [32] | Bifidobacterium longum [33] | Bifidobacterium bifidum [34] | [35] | Bifidobacterium bifidum [36] | Bifidobacterium bifidum [37] | Bifidobacterium longum [38] | Bifidobacterium longum [39] | Bifidobacterium breve [40] | Bifidobacterium longum [41] | [42] | Bifidobacterium longum [46] | Bifidobacterium longum [47]
62.5 µg/mL: Bifidobacterium longum [5]
125 µg/mL: Bifidobacterium longum [1] | Bifidobacterium breve [4] | Bifidobacterium bifidum [6] | Bifidobacterium bifidum [8] | Bifidobacterium bifidum [10] | Bifidobacterium longum [12] | Bifidobacterium longum [21] | Bifidobacterium animalis [24] | Bifidobacterium breve [44]
500 µg/mL: Bifidobacterium breve [9] | [14] | Bifidobacterium bifidum [15] | [16] | [17] | Bifidobacterium animalis [18] | Bifidobacterium bifidum [20] | Bifidobacterium longum [25] | [26] | Bifidobacterium longum [30] | Bifidobacterium longum [43] | Bifidobacterium animalis [45]

NC[C@@H]1O[C@H](O[C@H]2[C@@H](O)[C@H](O[C@@H]3[C@@H](O)[C@H](N)C[C@H](N)[C@H]3O[C@H]3O[C@H](CN)[C@@H](O)[C@H](O)[C@H]3N)O[C@@H]2CO)[C@H](N)[C@@H](O)[C@@H]1O [FRAMYCETIN]
250 µg/mL: Bifidobacterium breve [2] | Bifidobacterium bifidum [3] | [7] | Bifidobacterium breve [9] | Bifidobacterium breve [13] | [14] | Bifidobacterium bifidum [15] | Bifidobacterium bifidum [19] | Bifidobacterium bifidum [20] | [22] | Bifidobacterium breve [23] | [26] | [27] | Bifidobacterium longum [29] | Bifidobacterium longum [31] | Bifidobacterium animalis [32] | Bifidobacterium bifidum [34] | [35] | Bifidobacterium bifidum [36] | Bifidobacterium bifidum [37] | Bifidobacterium longum [38] | Bifidobacterium longum [39] | Bifidobacterium breve [40] | [42] | Bifidobacterium longum [43] | Bifidobacterium animalis [45] | Bifidobacterium longum [46] | Bifidobacterium longum [47]
500 µg/mL: [16] | [17] | Bifidobacterium animalis [18] | Bifidobacterium longum [25] | Bifidobacterium longum [30]
125 µg/mL: Bifidobacterium longum [1] | Bifidobacterium breve [4] | Bifidobacterium bifidum [6] | Bifidobacterium bifidum [10] | [11] | Bifidobacterium longum [12] | Bifidobacterium animalis [24] | Bifidobacterium breve [28] | Bifidobacterium longum [33] | Bifidobacterium longum [41]
62.5 µg/mL: Bifidobacterium longum [5] | Bifidobacterium bifidum [8] | Bifidobacterium longum [21] | Bifidobacterium breve [44]
